From ChEMBL document CHEMBL2163332 (J Med Chem, 2012)
pEC50, pIC50, pKi: −log10 of the molar value. Active and inactive are the calls of the source. The calls are words filed in the database; no cut-off is given here.

Key:
[1] = target: Delta-type opioid receptor (Mus musculus) (UniProt P32300); assay: Agonist activity at delta opioid receptor in Kunming mouse vas deferens assessed as inhibition of electrically-stimulated muscle contraction in presence of delta opioid receptor antagonist naltrindole; assay type: functional, tissue-based
Sequence of Delta-type opioid receptor (Mus musculus) (P32300 whole entry): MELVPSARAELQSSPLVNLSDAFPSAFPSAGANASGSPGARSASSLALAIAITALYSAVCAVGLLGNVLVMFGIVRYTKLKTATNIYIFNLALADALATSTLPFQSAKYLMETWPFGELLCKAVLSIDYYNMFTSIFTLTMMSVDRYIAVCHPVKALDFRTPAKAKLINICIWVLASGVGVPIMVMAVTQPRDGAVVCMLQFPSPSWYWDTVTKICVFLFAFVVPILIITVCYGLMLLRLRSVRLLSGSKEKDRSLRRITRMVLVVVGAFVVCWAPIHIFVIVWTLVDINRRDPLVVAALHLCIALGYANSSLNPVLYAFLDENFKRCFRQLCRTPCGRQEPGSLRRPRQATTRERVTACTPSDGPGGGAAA

[2] = test system: Mus musculus; assay: Antinociceptive activity in Kunming mouse assessed as inhibition of heat-induced tail flick at 0.67 to 20 nmol/kg, icv; assay type: functional, organism-based; conditions: TDE = time-dependent effect
Summary of the method: (§1)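 Male Kunming mice (18−22 g), peptide or saline given icv; tail immersed in 50 ± 0.2 °C water and withdrawal latency recorded; only mice with baseline latency about 3−5 s used. Readings at 5, 10, 15, 20, 30, 40, 50 and 60 min post-injection; 10−15 mice per group. Naloxone 2 mg/kg ip 10 min before icv dosing for antagonism. ED50 with 95% confidence limits by graded dose−response.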

[3] = test system: Mus musculus; assay: Antinociceptive activity in icv dosed Kunming mouse assessed as inhibition of heat-induced tail flick after 5 to 60 mins; assay type: functional; conditions: for ED50: central; summary of the method: as §1
[4] = Selectivity ratio of Ki for Myc-tagged delta opioid receptor to Ki for FLAG-tagged mu opioid receptor
[5] = target: T1, Mu-type opioid receptor (Homo sapiens, UniProt P35372); assay: Displacement of [3H]DAMGO from FLAG-tagged mu opioid receptor expressed in HEK293 cells after 60 mins by liquid scintillation counter; assay type: cell-based
T1 sequence (P35372 whole entry): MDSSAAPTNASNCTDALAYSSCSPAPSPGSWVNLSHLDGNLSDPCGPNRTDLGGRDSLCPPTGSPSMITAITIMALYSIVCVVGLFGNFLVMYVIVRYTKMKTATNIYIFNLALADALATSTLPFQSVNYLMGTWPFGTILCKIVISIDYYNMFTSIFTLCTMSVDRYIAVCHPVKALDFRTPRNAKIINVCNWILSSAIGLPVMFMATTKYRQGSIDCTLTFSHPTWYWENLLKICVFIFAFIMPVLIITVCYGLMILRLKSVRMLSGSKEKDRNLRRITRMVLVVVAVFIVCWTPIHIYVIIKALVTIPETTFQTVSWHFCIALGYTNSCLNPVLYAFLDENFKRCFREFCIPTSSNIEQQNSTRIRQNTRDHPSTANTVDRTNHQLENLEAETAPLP

[6] = test system: Mus musculus; assay: Antinociceptive activity in naloxone treated Kunming mouse assessed as inhibition of heat-induced tail flick at 20 nmol/kg, icv after 10 mins post naloxone treatment; assay type: functional, organism-based; summary of the method: as §1
[7] = target: Mu-type opioid receptor (Cavia porcellus, UniProt P97266); assay: Agonist activity at mu opioid receptor in guinea pig ileum assessed as inhibition of electrically-stimulated muscle contraction; assay type: functional, tissue-based
Sequence of Mu-type opioid receptor (Cavia porcellus, UniProt P97266) (P97266 whole entry): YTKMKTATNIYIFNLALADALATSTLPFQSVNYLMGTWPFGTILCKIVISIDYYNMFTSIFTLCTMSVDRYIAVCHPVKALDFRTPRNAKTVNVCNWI

[8] = Half life in mouse brain homogenates; assay type: ADME, tissue-based; conditions: brain homogenate
Summary of the method: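 Peptide incubated at 37 °C in twice-washed 15% mouse brain membrane homogenate, final protein 2.1 mg/mL in 50 mM Tris, pH 7.4. Aliquots centrifuged 13000g, 15 min, 4 °C, filtered 0.22 μm and analysed by C18 RP-HPLC (acetonitrile/water, 0.05% TFA). Half-life from pseudo-first-order disappearance kinetics; at least three experiments.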

[9] = target: T1, Mu-type opioid receptor; assay: Agonist activity at mu opioid receptor expressed in HEK293 cells assessed as inhibition of forskolin-induced cAMP accumulation after 30 mins by liquid scintillation counter; assay type: functional, cell-based
[10] = target: Delta-type opioid receptor (Mus musculus, UniProt P32300); assay: Agonist activity at delta opioid receptor in Kunming mouse vas deferens assessed as inhibition of electrically-stimulated muscle contraction; assay type: functional, tissue-based
Sequence of Delta-type opioid receptor (Mus musculus, UniProt P32300) (P32300 whole entry): as the sequence (P32300 whole entry) above

[11] = target: T1, Mu-type opioid receptor; assay: Agonist activity at mu opioid receptor expressed in HEK293 cells assessed as inhibition of forskolin-induced cAMP accumulation after 30 mins by liquid scintillation counter relative to control; assay type: functional, cell-based
Summary of the method: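 MOR-expressing HEK293 cells seeded at 80% confluence the day before, washed with serum-free medium, preincubated 10 min at 37 °C with 1 mM IBMX, then peptide (5 × 10−11 to 5 × 10−5 M) with 50 μM forskolin added for 30 min at 37 °C. Lysis in 0.2 N HCl, neutralisation, cAMP measured by competition with [3H]cAMP for PKA (≥2 h, 4 °C) and charcoal separation; scintillation counting.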

[12] = target: Delta-type opioid receptor (Homo sapiens, UniProt P41143); assay: Displacement of [3H]DPDPE from Myc-tagged delta opioid receptor expressed in HEK293 cells after 60 mins by liquid scintillation counter; assay type: cell-based
Sequence of Delta-type opioid receptor (Homo sapiens, UniProt P41143) (P41143 whole entry): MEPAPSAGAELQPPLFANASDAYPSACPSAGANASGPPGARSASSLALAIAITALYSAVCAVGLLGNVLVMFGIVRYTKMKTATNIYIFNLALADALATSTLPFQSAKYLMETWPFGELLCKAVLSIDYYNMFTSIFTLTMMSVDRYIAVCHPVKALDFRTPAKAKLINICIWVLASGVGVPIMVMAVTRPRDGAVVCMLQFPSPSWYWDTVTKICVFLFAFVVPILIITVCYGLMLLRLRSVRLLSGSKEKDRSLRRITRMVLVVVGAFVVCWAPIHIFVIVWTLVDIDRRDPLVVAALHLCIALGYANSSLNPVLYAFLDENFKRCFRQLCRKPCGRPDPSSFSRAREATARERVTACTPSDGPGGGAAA

[13] = target: T1, Mu-type opioid receptor; assay: Agonist activity at human FLAG-tagged mu opioid receptor expressed in HEK293 cells assessed as induction of ERK1/2 phosphorylation at 10 nM after 10 mins by Western blot analysis; assay type: functional, cell-based
Summary of the method: (§2)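 Stable HEK293 line with FLAG-tagged MOR, in 12-well plates and serum-starved 16 h, then exposed to peptide at various concentrations for 10 min at 37 °C. Lysis in RIPA with 10 μM PMSF and phosphatase inhibitors. 20 μg protein run on 10% SDS-PAGE, blotted to PVDF and probed for phospho-ERK1/2 (Thr202/Tyr204) and total ERK1/2 (1:1000), ECL detection; at least three independent experiments.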

[14] = target: T1, Mu-type opioid receptor; assay: Agonist activity at human FLAG-tagged mu opioid receptor expressed in HEK293 cells assessed as induction of ERK1/2 phosphorylation after 10 mins by Western blot analysis; assay type: functional, cell-based; summary of the method: as §2
[15] = target: T1, Mu-type opioid receptor; assay: Agonist activity at human FLAG-tagged mu opioid receptor expressed in HEK293 cells assessed as induction of ERK1/2 phosphorylation at 1 pM after 10 mins by Western blot analysis; assay type: functional, cell-based; summary of the method: as §2

Row | Compound | inhibition [1] | inhibition [2] | inhibition [3] | ED50 [3] | Ratio Ki [4] | pKi [5] | inhibition [6] | pIC50 [7] | half-life [8] | pEC50 [9] | inhibition [9] | pIC50 [10] | Emax [11] | pKi [12] | Activity [13] | Activity [14] | Activity [15]
1 | NC(=O)[C@H](Cc1ccccc1)NC(=O)[C@H](Cc1c[nH]c2ccccc12)NC(=O)[C@@H]1CCCN1C(=O)[C@@H](N)Cc1ccc(O)cc1 | inactive | – | – | – | – | – | – | – | – | – | – | – | – | – | – | – | –
2 | C=C(C(N)=O)[C@@H](NC(=O)[C@H](Cc1c[nH]c2ccccc12)NC(=O)[C@@H]1CCCN1C(=O)[C@@H](N)Cc1ccc(O)cc1)c1cccc(Cl)c1 | inactive | tde | Dose-dependent effect | 0.00928 µmol/kg | 1670 | 8.46 | inactive | 8.12 | 1.5 h | 9.14 | Dose-dependent effect | 7.16 | 92.5% | 5.24 | – | – | –
3 | C=C(C(=O)N[C@@H](Cc1ccccc1)C(N)=O)[C@@H](NC(=O)[C@@H]1CCCN1C(=O)[C@@H](N)Cc1ccc(O)cc1)c1ccccc1 | inactive | – | Dose-dependent effect | – | 576 | 6.99 | – | 7.68 | – | 7.44 | Dose-dependent effect | < 5.00 | 70.8% | 4.23 | – | – | –
4 | C=C(C(N)=O)[C@@H](NC(=O)[C@H](Cc1c[nH]c2ccccc12)NC(=O)[C@@H]1CCCN1C(=O)[C@@H](N)Cc1ccc(O)cc1)c1ccoc1 | inactive | tde | Dose-dependent effect | 0.00155 µmol/kg | 186000 | 9.56 | inactive | 8.40 | 1.47 h | 10.47 | Dose-dependent effect | 7.99 | 98.7% | 4.29 | Active | Dose-dependent effect | Active
5 | C=C(C(N)=O)[C@@H](NC(=O)[C@H](Cc1c[nH]c2ccccc12)NC(=O)[C@@H]1CCCN1C(=O)[C@@H](N)Cc1ccc(O)cc1)c1ccc2c(c1)OCO2 | inactive | – | – | – | 2420 | 8.11 | – | 7.84 | – | 7.97 | Dose-dependent effect | 6.36 | 83.9% | 4.73 | – | – | –
6 | C=C(C(N)=O)[C@@H](NC(=O)[C@H](Cc1c[nH]c2ccccc12)NC(=O)[C@@H]1CCCN1C(=O)[C@@H](N)Cc1ccc(O)cc1)c1ccccc1 | inactive | tde | Dose-dependent effect | 0.00233 µmol/kg | 105000 | 9.27 | inactive | 8.17 | 1.04 h | 9.80 | Dose-dependent effect | 8.12 | 97.9% | 4.25 | Active | Dose-dependent effect | Active
7 | C=C(C(N)=O)[C@@H](NC(=O)[C@H](Cc1c[nH]c2ccccc12)NC(=O)[C@@H]1CCCN1C(=O)[C@@H](N)Cc1ccc(O)cc1)c1ccc(Cl)cc1 | inactive | – | Dose-dependent effect | – | 1520 | 8.15 | – | 7.82 | – | 7.92 | Dose-dependent effect | 7.44 | 85.6% | 4.97 | – | – | –
8 | C=C(C(N)=O)[C@@H](NC(=O)[C@H](Cc1c[nH]c2ccccc12)NC(=O)[C@@H]1CCCN1C(=O)[C@@H](N)Cc1ccc(O)cc1)c1ccc(OC)cc1 | inactive | – | – | – | 2110 | 8.32 | – | 7.07 | – | 7.96 | Dose-dependent effect | 6.52 | 85.6% | 4.99 | – | – | –
9 | C=C(C(N)=O)[C@@H](NC(=O)[C@H](Cc1c[nH]c2ccccc12)NC(=O)[C@@H]1CCCN1C(=O)[C@@H](N)Cc1ccc(O)cc1)c1ccc(F)cc1 | inactive | – | Dose-dependent effect | – | 1240 | 7.86 | – | 7.50 | – | 8.13 | Dose-dependent effect | 6.89 | 81.5% | 4.77 | – | – | –
10 | C=C(C(N)=O)[C@@H](NC(=O)[C@H](Cc1c[nH]c2ccccc12)NC(=O)[C@@H]1CCCN1C(=O)[C@@H](N)Cc1ccc(O)cc1)c1ccccc1Cl | inactive | – | – | – | 2720 | 8.26 | – | 7.78 | – | 9.08 | Dose-dependent effect | 6.44 | 82.6% | 4.83 | – | – | –
11 | NC(=O)[C@H](Cc1ccccc1)NC(=O)[C@H](Cc1ccccc1)NC(=O)[C@@H]1CCCN1C(=O)[C@@H](N)Cc1ccc(O)cc1 | inactive | – | – | – | – | – | – | – | – | – | – | – | 82.8% | – | – | – | –
12 | C=C(C(N)=O)[C@@H](NC(=O)[C@H](Cc1c[nH]c2ccccc12)NC(=O)[C@@H]1CCCN1C(=O)[C@@H](N)Cc1ccc(O)cc1)c1cccc2ccccc12 | inactive | – | – | – | 3260 | 7.59 | – | 7.47 | – | 7.14 | Dose-dependent effect | 7.07 | 71% | 4.07 | – | – | –
13 | C=C(C(N)=O)[C@@H](NC(=O)C(=C)[C@@H](NC(=O)[C@@H]1CCCN1C(=O)[C@@H](N)Cc1ccc(O)cc1)c1ccccc1)c1ccccc1 | inactive | – | Dose-dependent effect | – | 699 | 7.80 | – | 7.42 | – | 7.35 | Dose-dependent effect | 6.78 | 60.3% | 4.96 | – | – | –
14 | C=C(C(N)=O)[C@@H](NC(=O)[C@H](Cc1c[nH]c2ccccc12)NC(=O)[C@@H]1CCCN1C(=O)[C@@H](N)Cc1ccc(O)cc1)c1ccco1 | inactive | tde | Dose-dependent effect | 0.00142 µmol/kg | 226000 | 9.66 | inactive | 8.53 | 1.43 h | 10.48 | Dose-dependent effect | 7.80 | 97.1% | 4.30 | Active | Dose-dependent effect | Active
15 | C=C(C(N)=O)[C@@H](NC(=O)[C@H](Cc1c[nH]c2ccccc12)NC(=O)[C@@H]1CCCN1C(=O)[C@@H](N)Cc1ccc(O)cc1)c1ccc2ccccc2c1 | inactive | – | – | – | 3100 | 7.56 | – | 7.74 | – | 7.15 | Dose-dependent effect | 6.85 | 67.5% | 4.07 | – | – | –
